Laboratory results: ChEMBL document CHEMBL5058577, “EUbOPEN Chemogenomics Library 2 (Multiplex)” (2022)

Test system: HEK-293T
Assay: Multiplex assay against HEK293T
Format: toxicity, cell-based
Conditions: human
How it was run: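 Compound was added to live cells that had been stained at seeding with Hoechst33342, BioTracker Green Microtubule Cytoskeleton Dye, MitoTracker Red and Annexin V Alexa Fluor 680, and imaging followed on a CQ1 microscope at 37°C and 5% CO2. CellPathfinder machine-learning gating divided cells into Hoechst high-intensity objects or normal cells, normal cells into healthy, pyknosed or fragmented nuclei, and pyknosed cells into mitotic or apoptotic. Tubulin, mitochondrial-mass and membrane-permeability phenotypes are per cents of healthy-nucleus cells.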

[1] = 12 h, 1 µM, compound concentration 1 uM, replicate 1
[2] = 12 h, 1 µM, compound concentration 1 uM, replicate 2
[3] = 12 h, 10 µM, compound concentration 10 uM, replicate 1
[4] = 12 h, 10 µM, compound concentration 10 uM, replicate 2
[5] = 24 h, 1 µM, compound concentration 1 uM, replicate 1
[6] = 24 h, 1 µM, compound concentration 1 uM, replicate 2
[7] = 24 h, 10 µM, compound concentration 10 uM, replicate 1
[8] = 24 h, 10 µM, compound concentration 10 uM, replicate 2
[9] = 48 h, 1 µM, compound concentration 1 uM, replicate 1
[10] = 48 h, 1 µM, compound concentration 1 uM, replicate 2
[11] = 48 h, 10 µM, compound concentration 10 uM, replicate 1
[12] = 48 h, 10 µM, compound concentration 10 uM, replicate 2

SMILES: CCc1nn2c(C)cc(C)nc2c1Cc1ccc(-c2nnc(C3CCNCC3)o2)cc1
- Population Apoptotic (%) [1]: 35%
- Population Fragmented Nuclei (%) [1]: 9%
- Population Healthy Nuclei (%) [1]: 80%
- Population Hoechst High Intensity Objects (%) [1]: 7%
- Population Membrane Permeable-Phenotype (%) [1]: 0%
- Population Mitochondria Different-Phenotype (%) [1]: 54%
- Population Mitotic Cells (%) [1]: 64%
- Population Normal (%) [1]: 92%
- Population Pyknosed Nuclei (%) [1]: 10%
- Population Tubulin-Different-Phenotype (%) [1]: 37%
- Total Cell Count [1]: 401
- Population Apoptotic (%) [2]: 51%
- Population Fragmented Nuclei (%) [2]: 7%
- Population Healthy Nuclei (%) [2]: 78%
- Population Hoechst High Intensity Objects (%) [2]: 5%
- Population Mitochondria Different-Phenotype (%) [2]: 62%
- Population Mitotic Cells (%) [2]: 48%
- Population Normal (%) [2]: 94%
- Population Pyknosed Nuclei (%) [2]: 13%
- Population Tubulin-Different-Phenotype (%) [2]: 19%
- Total Cell Count [2]: 395
- Population Apoptotic (%) [3]: 63%
- Population Fragmented Nuclei (%) [3]: 6%
- Population Healthy Nuclei (%) [3]: 68%
- Population Hoechst High Intensity Objects (%) [3]: 11%
- Population Membrane Permeable-Phenotype (%) [3]: 0%
- Population Mitochondria Different-Phenotype (%) [3]: 85%
- Population Mitotic Cells (%) [3]: 36%
- Population Normal (%) [3]: 88%
- Population Pyknosed Nuclei (%) [3]: 25%
- Population Tubulin-Different-Phenotype (%) [3]: 65%
- Total Cell Count [3]: 319
- Population Apoptotic (%) [4]: 56%
- Population Fragmented Nuclei (%) [4]: 4%
- Population Healthy Nuclei (%) [4]: 78%
- Population Hoechst High Intensity Objects (%) [4]: 12%
- Population Mitochondria Different-Phenotype (%) [4]: 86%
- Population Mitotic Cells (%) [4]: 43%
- Population Normal (%) [4]: 87%
- Population Pyknosed Nuclei (%) [4]: 17%
- Population Tubulin-Different-Phenotype (%) [4]: 48%
- Total Cell Count [4]: 293
- Population Apoptotic (%) [5]: 44%
- Population Fragmented Nuclei (%) [5]: 10%
- Population Healthy Nuclei (%) [5]: 76%
- Population Hoechst High Intensity Objects (%) [5]: 4%
- Population Membrane Permeable-Phenotype (%) [5]: 0%
- Population Mitochondria Different-Phenotype (%) [5]: 36%
- Population Mitotic Cells (%) [5]: 55%
- Population Normal (%) [5]: 95%
- Population Pyknosed Nuclei (%) [5]: 13%
- Population Tubulin-Different-Phenotype (%) [5]: 23%
- Total Cell Count [5]: 529
- Population Apoptotic (%) [6]: 34%
- Population Fragmented Nuclei (%) [6]: 7%
- Population Healthy Nuclei (%) [6]: 78%
- Population Hoechst High Intensity Objects (%) [6]: 5%
- Population Mitochondria Different-Phenotype (%) [6]: 50%
- Population Mitotic Cells (%) [6]: 65%
- Population Normal (%) [6]: 94%
- Population Tubulin-Different-Phenotype (%) [6]: 19%
- Total Cell Count [6]: 542
- Population Apoptotic (%) [7]: 69%
- Population Fragmented Nuclei (%) [7]: 11%
- Population Healthy Nuclei (%) [7]: 72%
- Population Hoechst High Intensity Objects (%) [7]: 5%
- Population Membrane Permeable-Phenotype (%) [7]: 0%
- Population Mitochondria Different-Phenotype (%) [7]: 73%
- Population Mitotic Cells (%) [7]: 30%
- Population Normal (%) [7]: 94%
- Population Pyknosed Nuclei (%) [7]: 15%
- Population Tubulin-Different-Phenotype (%) [7]: 50%
- Total Cell Count [7]: 448
- Population Apoptotic (%) [8]: 41%
- Population Fragmented Nuclei (%) [8]: 10%
- Population Healthy Nuclei (%) [8]: 77%
- Population Hoechst High Intensity Objects (%) [8]: 7%
- Population Mitochondria Different-Phenotype (%) [8]: 78%
- Population Mitotic Cells (%) [8]: 58%
- Population Normal (%) [8]: 92%
- Population Pyknosed Nuclei (%) [8]: 11%
- Population Tubulin-Different-Phenotype (%) [8]: 45%
- Total Cell Count [8]: 389
- Population Apoptotic (%) [9]: 28%
- Population Fragmented Nuclei (%) [9]: 12%
- Population Healthy Nuclei (%) [9]: 79%
- Population Hoechst High Intensity Objects (%) [9]: 2%
- Population Membrane Permeable-Phenotype (%) [9]: 0%
- Population Mitochondria Different-Phenotype (%) [9]: 25%
- Population Mitotic Cells (%) [9]: 71%
- Population Normal (%) [9]: 97%
- Population Pyknosed Nuclei (%) [9]: 8%
- Population Tubulin-Different-Phenotype (%) [9]: 15%
- Total Cell Count [9]: 842
- Population Apoptotic (%) [10]: 32%
- Population Fragmented Nuclei (%) [10]: 11%
- Population Healthy Nuclei (%) [10]: 83%
- Population Hoechst High Intensity Objects (%) [10]: 5%
- Population Mitochondria Different-Phenotype (%) [10]: 24%
- Population Mitotic Cells (%) [10]: 67%
- Population Normal (%) [10]: 94%
- Population Pyknosed Nuclei (%) [10]: 5%
- Population Tubulin-Different-Phenotype (%) [10]: 10%
- Total Cell Count [10]: 829
- Population Apoptotic (%) [11]: 54%
- Population Fragmented Nuclei (%) [11]: 14%
- Population Healthy Nuclei (%) [11]: 72%
- Population Hoechst High Intensity Objects (%) [11]: 4%
- Population Membrane Permeable-Phenotype (%) [11]: 0%
- Population Mitochondria Different-Phenotype (%) [11]: 59%
- Population Mitotic Cells (%) [11]: 45%
- Population Normal (%) [11]: 95%
- Population Pyknosed Nuclei (%) [11]: 13%
- Population Tubulin-Different-Phenotype (%) [11]: 32%
- Total Cell Count [11]: 517
- Population Apoptotic (%) [12]: 50%
- Population Fragmented Nuclei (%) [12]: 12%
- Population Healthy Nuclei (%) [12]: 80%
- Population Hoechst High Intensity Objects (%) [12]: 3%
- Population Mitochondria Different-Phenotype (%) [12]: 56%
- Population Mitotic Cells (%) [12]: 50%
- Population Normal (%) [12]: 96%
- Population Pyknosed Nuclei (%) [12]: 6%
- Population Tubulin-Different-Phenotype (%) [12]: 26%
- Total Cell Count [12]: 607
